Legend:
[1] = Cytotoxicity against human MCF7 cells after 48 hrs by MTT assay; assay type: cell-based
Plasmodium falciparum [2] = assay: Antimalarial activity against chloroquine-resistant Plasmodium falciparum FcB1 assessed as [3H]hypoxanthine incorporation after 48 hrs by beta-counter; assay type: functional, organism-based; settings: FcB1/Columbia
In short: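 Primary assay (Toulouse) on FcB1 cultured in RPMI with 25 mM HEPES and 10% human serum, O RBCs. Serial dilutions in triplicate, 2% parasitaemia, 2% haematocrit, 48 h at 37 °C, 5% CO2. [3H]-hypoxanthine added at 24 h, freeze-thaw harvest, β-counting. IC50 by linear regression on the linear segment of the semilog inhibition curve. Three independent repeats.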

[3] = Selectivity index, ratio of CC50 for human MCF7 cells to IC50 for chloroquine-resistant Plasmodium falciparum FcB1; assay type: functional
In short: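 XTT 0.5 mg/mL added for 180 min, formazan read at 450 nm, value taken from dose–response curves, two experiments in triplicate. This CC50 is divided by the FcB1 IC50 to give the index.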

Plasmodium falciparum [4] = assay: Antimalarial activity against drug-sensitive Plasmodium falciparum 3D7 assessed as [3H]hypoxanthine incorporation by scintillation counting; assay type: functional, organism-based
Plasmodium falciparum [5] = assay: Antimalarial activity against Plasmodium falciparum K1 assessed as [3H]hypoxanthine incorporation by scintillation counting; assay type: functional, organism-based
Plasmodium falciparum [6] = assay: Resistance index, ratio of IC50 for chloroquine-resistant Plasmodium falciparum K1 to IC50 for drug-sensitive Plasmodium falciparum 3D7; assay type: functional
Plasmodium falciparum [7] = assay: Resistance index, ratio of IC50 for chloroquine-resistant Plasmodium falciparum FcB1 to IC50 for drug-sensitive Plasmodium falciparum 3D7; assay type: functional
[8] = Selectivity index, ratio of CC50 for human KB cells to IC50 for drug-sensitive Plasmodium falciparum 3D7; assay type: functional
In short: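 The 3D7 value came from [3H]hypoxanthine incorporation: synchronized culture at 0.5% parasitaemia, 2.5% hematocrit, Albumax-supplemented medium, 2-fold dilutions from 100 to 0.05 μM in triplicate, label added at 24 h and harvested at 48 h.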

[9] = Cytotoxicity against human KB cells after 72 hrs by alamar blue assay; assay type: cell-based
In short: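 KB cells were seeded at 4×10^4 cells/mL in RPMI 1640 with 10% heat-inactivated FCS and left 24 h at 37 °C, 5% CO2. A dilution series was added in triplicate for 72 h, then AlamarBlue for 2–4 h. Fluorescence was read at ex 530/em 585 nm, with podophyllotoxin as positive control and values from curve fitting.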

Structure (SMILES) | CC50 at 48 h [1] [µM] | IC50 (Plasmodium falciparum [2]) [µM] | Ratio CC50/IC50 [3] | also measured
Cc1ccc(C2=[N+]([O-])c3ccccc3C2=O)cc1 | 15 | 1.77 | 8.5 | –
COc1ccc2c(c1)C(=O)C(c1cc(OC)c3ccccc3c1)=[N+]2[O-] | 14.4 | 0.135 | 107 | –
COc1ccc2c(c1)C(=O)C(c1ccc(Cl)c(Cl)c1)=[N+]2[O-] | 8.1 | 0.1 | 81 | –
CCC1=[N+]([O-])c2cc3c(cc2C1=O)OCO3 | 59 | 3.56 | 16 | –
COc1ccc(C2=[N+]([O-])c3cc(OC)ccc3C2=O)cc1 | 8.8 | 0.106 | 83.3 | –
O=C1C(c2ccc([N+](=O)[O-])cc2)=[N+]([O-])c2ccccc21 | 2.8 | 0.056 | – | –
COc1cc2c(cc1OC)[N+]([O-])=C(c1ccc(C)cc1)C2=O | – | 0.265 | – | –
O=C1C(c2ccc(F)cc2)=[N+]([O-])c2ccccc21 | 8.7 | 0.12 | 72.5 | –
O=C1C(c2ccc(Cl)cc2)=[N+]([O-])c2ccccc21 | 17.8 | 0.272 | 66 | –
O=C1C(c2ccc(Cl)cc2)=[N+]([O-])c2cc(C(F)(F)F)ccc21 | 3.1 | 0.186 | 16.5 | –
O=C1C(c2ccc(F)cc2)=[N+]([O-])c2cc3c(cc21)OCO3 | – | 1.71 | – | –
COc1ccc2c(c1)C(=O)C(c1ccc(NC(C)=O)cc1)=[N+]2[O-] | 7.4 | 0.4 | 18.5 | –
CCc1ccc(C2=[N+]([O-])c3ccccc3C2=O)cc1 | > 39.8 | 2.75 | >14 | –
COc1ccc2c(c1)C(=O)C(c1ccc(N)cc1)=[N+]2[O-] | 12.7 | 0.024 | 528 | –
COc1ccc(C2=[N+]([O-])c3ccc(OC)cc3C2=O)cc1 | > 35.3 | 0.04 | >882 | IC50 (Plasmodium falciparum [4]): 0.082 µM; IC50 (Plasmodium falciparum [5]): 0.016 µM; Ratio IC50 (Plasmodium falciparum [6]): 0.2; Ratio IC50 (Plasmodium falciparum [7]): 0.5; Ratio CC50/IC50 [8]: 10658; CC50 at 72 h [9]: 874 µM
COc1ccc2c(c1)C(=O)C(c1ccc(OC(F)(F)F)cc1)=[N+]2[O-] | 8.3 | 0.02 | 415 | IC50 (Plasmodium falciparum [4]): 0.03 µM; IC50 (Plasmodium falciparum [5]): 0.081 µM; Ratio IC50 (Plasmodium falciparum [6]): 2.7; Ratio IC50 (Plasmodium falciparum [7]): 0.7; CC50 at 72 h [9]: 11 µM
COc1ccc(C2=[N+]([O-])c3cc(OC(F)(F)F)ccc3C2=O)cc1 | 11.7 | 0.133 | 88.1 | IC50 (Plasmodium falciparum [4]): 0.021 µM; IC50 (Plasmodium falciparum [5]): 0.112 µM; Ratio IC50 (Plasmodium falciparum [6]): 5.3; Ratio IC50 (Plasmodium falciparum [7]): 6.3; CC50 at 72 h [9]: 16 µM
COc1ccc2c(c1)C(=O)C(c1ccc(Cl)cc1Cl)=[N+]2[O-] | > 31 | 0.227 | >136 | –
COc1ccc2c(c1)C(=O)C(c1ccccc1Cl)=[N+]2[O-] | – | 1.13 | – | –
COc1ccc(C2=[N+]([O-])c3cc(C(F)(F)F)ccc3C2=O)cc1 | 7.9 | 0.135 | 58.8 | –
COc1ccc(C2=[N+]([O-])c3cc([N+](=O)[O-])ccc3C2=O)cc1 | 21.8 | 0.345 | 63.2 | –
COc1cc2c(cc1OC)[N+]([O-])=C(c1ccccc1)C2=O | – | 1.89 | – | –
O=C1C(c2ccsc2)=[N+]([O-])c2cc(Cl)ccc21 | 4.9 | 0.13 | 38 | –
COc1ccc2c(c1)C(=O)C(c1ccc(Cl)c(C)c1)=[N+]2[O-] | 10.3 | 0.003 | 3425 | –
CC(C)CC1=[N+]([O-])c2ccccc2C1=O | 43.1 | > 4.5 | <9 | –
COc1ccc2c(c1)C(=O)C(c1ccc(C(C)=O)cc1)=[N+]2[O-] | 40.2 | 0.256 | – | –
COc1ccc2cc(C3=[N+]([O-])c4cc5c(cc4C3=O)OCO5)ccc2c1 | 25.6 | – | – | –

From ChEMBL document CHEMBL1156797, “Synthesis and antiplasmodial activity of new indolone N-oxide derivatives” (J Med Chem, 2010)
